Data: ChEMBL document CHEMBL4813921, “Optimization of WZ4003 as NUAK inhibitors against human colorectal cancer” (Eur J Med Chem, 2021)
Active and inactive are the calls of the source. No cut-off for these calls is given here.

Tests used:
[1] = biological target: T1, NUAK family SNF1-like kinase 2 (Homo sapiens) (UniProt Q9H093); experiment: Inhibition of NUAK2 (unknown origin) at 10 uM using CHKtide as substrate in presence of ATP measured after 60 mins by ADP-Glo assay
T1 sequence (whole entry): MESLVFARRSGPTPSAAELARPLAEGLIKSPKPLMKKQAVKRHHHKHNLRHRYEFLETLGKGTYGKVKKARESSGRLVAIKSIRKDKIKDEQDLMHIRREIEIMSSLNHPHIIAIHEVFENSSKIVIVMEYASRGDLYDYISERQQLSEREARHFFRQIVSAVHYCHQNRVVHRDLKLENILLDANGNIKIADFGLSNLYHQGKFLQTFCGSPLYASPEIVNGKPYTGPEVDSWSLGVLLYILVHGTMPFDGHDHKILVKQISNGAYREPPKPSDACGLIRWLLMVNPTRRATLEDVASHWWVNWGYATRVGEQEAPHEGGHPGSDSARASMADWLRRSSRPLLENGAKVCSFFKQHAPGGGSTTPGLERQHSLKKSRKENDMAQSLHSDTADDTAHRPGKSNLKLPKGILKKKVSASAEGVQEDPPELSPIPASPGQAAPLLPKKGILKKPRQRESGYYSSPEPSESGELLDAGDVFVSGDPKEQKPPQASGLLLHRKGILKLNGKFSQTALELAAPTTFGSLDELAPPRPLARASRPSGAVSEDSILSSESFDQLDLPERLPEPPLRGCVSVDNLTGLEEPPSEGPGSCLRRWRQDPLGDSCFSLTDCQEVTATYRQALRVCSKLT

[2] = biological target: T2, NUAK family SNF1-like kinase 1 (Homo sapiens) (UniProt O60285); experiment: Inhibition of NUAK1 (unknown origin) at 10 uM using CHKtide as substrate in presence of ATP measured after 60 mins by ADP-Glo assay
T2 sequence (whole entry): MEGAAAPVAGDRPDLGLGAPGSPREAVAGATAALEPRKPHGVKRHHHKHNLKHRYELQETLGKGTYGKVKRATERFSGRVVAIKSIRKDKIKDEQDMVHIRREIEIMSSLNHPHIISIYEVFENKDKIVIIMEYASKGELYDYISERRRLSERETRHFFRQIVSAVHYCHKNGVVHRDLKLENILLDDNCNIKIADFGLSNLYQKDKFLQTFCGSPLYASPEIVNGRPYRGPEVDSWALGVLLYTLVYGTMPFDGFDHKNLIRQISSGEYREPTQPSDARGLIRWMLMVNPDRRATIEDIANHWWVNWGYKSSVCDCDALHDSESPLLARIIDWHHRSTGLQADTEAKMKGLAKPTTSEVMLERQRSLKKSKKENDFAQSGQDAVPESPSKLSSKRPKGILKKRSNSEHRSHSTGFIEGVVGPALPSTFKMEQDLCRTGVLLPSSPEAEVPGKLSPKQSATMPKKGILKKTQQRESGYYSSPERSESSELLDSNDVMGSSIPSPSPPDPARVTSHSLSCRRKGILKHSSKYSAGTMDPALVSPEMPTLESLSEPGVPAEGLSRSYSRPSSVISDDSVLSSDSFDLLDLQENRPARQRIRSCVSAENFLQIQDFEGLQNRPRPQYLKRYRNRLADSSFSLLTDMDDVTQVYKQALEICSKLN

SW480 [3] = experiment: Antiproliferative activity against human SW480 cells at 2.5 to 10 uM measured after 48 hrs by EdU staining based assay; type: functional, cell-based; details: dose 2.5-10 µM
Summary of the method: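 Cells exposed to a range of compound concentrations for 48 h, then EdU click-chemistry staining with DAPI counterstain. Confocal high-content imaging; DAPI-positive nuclei counted as total and EdU-positive as proliferating.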

[4] = Toxicity against BALB/c-nu/nu mouse xenografted with human SW480 cells assessed as morphological changes in kidney at 10 to 20 mg/kg, ip administered every 2 days for 18 days by H and E staining based analysis; type: organism-based; details: in vivo, 432 h, dose 10-20 mg/kg, time 18 day
Summary of the method: (§1)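 After 18 days of ip dosing every two days in SW480-xenografted nude mice, heart, liver, spleen, lung and kidney harvested, sectioned, HE-stained, examined at ×400.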

HCT-116 [5] = experiment: Induction of cell cycle arrest in human HCT-116 cells assessed as reduction in accumulation at G1 phase at 10 uM measured after 48 hrs by PI/RNaseA staining based flow cytometry assay; type: functional
U2OS [6] = experiment: Antiproliferative activity against human U2OS cells assessed as reduction in cell viability at 10 uM measured after 1 to 5 days by MTT assay; type: functional; details: time 1-5 day
Summary of the method: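 MTT viability read daily over 1–5 days of exposure to 10 μM compound; mean ± SD, n = 3.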

U2OS [7] = experiment: Induction of apoptosis in human U2OS cells assessed as late apoptotic cells at 10 uM measured after 48 hrs by Annexin V-FITC/PI staining based flow cytometry method (reference value: 1.3%); type: functional
HCT-116 [8] = experiment: Induction of cell cycle arrest in human HCT-116 cells assessed as reduction in accumulation at S phase at 10 uM measured after 48 hrs by PI/RNaseA staining based flow cytometry assay; type: functional
SW480 [9] = experiment: Induction of cell cycle arrest in human SW480 cells assessed as increase in accumulation at G2/M phase at 10 uM measured after 48 hrs by PI/RNaseaA staining based flow cytometry assay; type: functional
[10] = Toxicity against BALB/c-nu/nu mouse xenografted with human SW480 cells assessed as morphological changes in liver at 10 to 20 mg/kg, ip administered every 2 days for 18 days by H and E staining based analysis; type: organism-based; details: in vivo, 432 h, dose 10-20 mg/kg, time 18 day; summary of the method: as §1
HCT-116 [11] = experiment: Induction of ROS generation in human HCT-116 cells at 10 uM measured after 48 hrs by DCFH-DA staining based flow cytometry method; type: functional, cell-based
Summary of the method: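 Cells treated at 10 μM for 48 h, ROS measured by flow cytometry. Fluorescence intensity expressed relative to vehicle-treated controls; mean ± SEM from 3 independent experiments.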

HCT-116 [12] = experiment: Induction of apoptosis in human HCT-116 cells assessed as early apoptotic cells at 10 uM measured after 48 hrs by Annexin V-FITC/PI staining based flow cytometry method (reference value: 0.8%); type: functional
U2OS [13] = experiment: Induction of cell cycle arrest in human U2OS cells assessed as reduction in accumulation at G1 phase at 10 uM measured after 48 hrs by PI/RNaseA staining based flow cytometry assay; type: functional
HCT-116 [14] = experiment: Induction of apoptosis in human HCT-116 cells assessed as necrotic cells at 10 uM measured after 48 hrs by Annexin V-FITC/PI staining based flow cytometry method (reference value: 2.2%); type: functional
U2OS [15] = experiment: Induction of apoptosis in human U2OS cells assessed as early apoptotic cells at 10 uM measured after 48 hrs by Annexin V-FITC/PI staining based flow cytometry method (reference value: 2.8%); type: functional
SW480 [16] = experiment: Antitumour activity against human SW480 cells xenografted in Balb/c-nu/nu mouse assessed as reduction in tumor weight at 10 to 20 mg/kg, ip administered every 2 days for 18 days; type: functional, organism-based; details: dose 10-20 mg/kg, time 18.0 day
Summary of the method: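 SW480 xenografts in nude mice, randomized at 100 mm3 tumour volume into four groups of six. Dosed ip at 10 or 20 mg/kg every two days for 18 days, with vehicle group. Tumour volume and body weight recorded every two days; tumours weighed at end; means ± SD (n = 6).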

With `CCC(=O)Nc1cccc(Oc2nc(Nc3ccc(N4CCN(C)CC4)cc3)ncc2Cl)c1` the inhibition [1] was 82.5%, the inhibition [2] was 92.9% and the Activity (SW480 [3]) was “Active”. For the same compound, the Activity [4] was “Non-Toxic”, the Activity (HCT-116 [5]) was “Active” and the inhibition at 10 µM (U2OS [6]) was 67.2%. The Activity (U2OS [7]) was 4.8%, the Activity (HCT-116 [8]) was “Active” and the Activity (SW480 [9]) was “Active”. The Activity [10] was “Non-Toxic”, the Activity (HCT-116 [11]) was “Active” and the Activity (HCT-116 [12]) was 3.9%. The Activity (U2OS [13]) was “Active”, the Activity (HCT-116 [14]) was 4.1% and the Activity (U2OS [15]) was 12.9%. For the same compound, the Activity (SW480 [16]) was “Active”.
